Read-outs that look alike come from different tables or passages of the source.
Tests used:
rat TRPV1 = rat TRPV1 (Rattus norvegicus, UniProt O35433); test: Vanilloid-induced 45Ca2+ uptake in TRPV1/HaCaT cells; type: cell-based; conditions: for Effect on CAPS-induced 45Ca2+ uptake (in words): 2 μM CAPS, up to highest concentration 4 mM
[1] = cited from earlier work
[2] = 1:1 complexes; cited from earlier work
TRPV1 [3] = target: T1, TRPV1 (Rattus norvegicus, UniProt O35433); test: Cobalt histochemistry on HaCaT cell line expressing TRPV1 ectopically; type: cell-based; conditions: 20 μM CAPS + 5 mM Co2+; CapZ 300 nM-100 μM, RuRed 500 nM-100 μM
CD1 mice = test: Eye wipe test; type: in vivo; conditions: 100 μM CAPS dropped into the eye with 1 mM CoCl2 or 5 μM CapZ, n = 8
Outline: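 Defensive eye-wiping movements were then counted. Data were means ± SD from eight independent experiments. Inhibition was tested by paired t test (P < 0.05).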

TRPV1 [4] = target: T1, TRPV1; test: Cobalt histochemistry on 3T3 cell line expressing TRPV1 ectopically; type: cell-based; conditions: 10 min, ± S.D.
3T3 cell line = test: Cobalt histochemistry on 3T3 cell line without TRPV1; type: cell-based; conditions: 20 μM CAPS + 5 mM Co2+
rat TRPV1 N628W mutant = rat TRPV1 N628W mutant (Rattus norvegicus, UniProt O35433, N628W); test: CAPS-evoked 45Ca2+ influx in cells expressing the TRPV1 N628W point mutant; type: cell-based; conditions: read-out: IC50, 45Ca2+ influx, 4 μM CAPS
wild-type TRPV1 = wild-type TRPV1 (Rattus norvegicus, UniProt O35433); test: CAPS-evoked 45Ca2+ influx in cells transiently transfected with wild-type TRPV1; type: cell-based; conditions: read-out: IC50, 45Ca2+ influx, 4 μM CAPS
[5] = system: TRPV1+ dorsal root ganglion neurons; test: Cobalt histochemistry in primary DRG sensory neuron cultures; type: cell-based, rat; conditions: 20 μM CAPS, Co2+-uptake medium
rat TRPV1 Y627W mutant = rat TRPV1 Y627W mutant (Rattus norvegicus, UniProt O35433, Y627W); test: CAPS-evoked 45Ca2+ influx in cells expressing the TRPV1 Y627W point mutant; type: cell-based; conditions: read-out: IC50, 45Ca2+ influx, 4 μM CAPS
rat TRPV1 E651W mutant = rat TRPV1 E651W mutant (Rattus norvegicus, UniProt O35433, E651W); test: CAPS-evoked 45Ca2+ influx in cells expressing the TRPV1 E651W point mutant; type: cell-based; conditions: read-out: IC50, 45Ca2+ influx, 4 μM CAPS
rat TRPV1 D646N mutant = rat TRPV1 D646N mutant (Rattus norvegicus, UniProt O35433, D646N); test: CAPS-evoked 45Ca2+ influx in cells expressing the TRPV1 D646N point mutant; type: cell-based; conditions: read-out: IC50, 45Ca2+ influx, 4 μM CAPS
TRPV1/3T3 cells = TRPV1/3T3 cells (Rattus norvegicus, UniProt O35433); test: CAPS-induced TRPV1-mediated 45Ca2+ accumulation with VGCC blocker; type: cell-based; conditions: data not shown
TRPV1/3T3 cells, sequence (O35433 whole entry): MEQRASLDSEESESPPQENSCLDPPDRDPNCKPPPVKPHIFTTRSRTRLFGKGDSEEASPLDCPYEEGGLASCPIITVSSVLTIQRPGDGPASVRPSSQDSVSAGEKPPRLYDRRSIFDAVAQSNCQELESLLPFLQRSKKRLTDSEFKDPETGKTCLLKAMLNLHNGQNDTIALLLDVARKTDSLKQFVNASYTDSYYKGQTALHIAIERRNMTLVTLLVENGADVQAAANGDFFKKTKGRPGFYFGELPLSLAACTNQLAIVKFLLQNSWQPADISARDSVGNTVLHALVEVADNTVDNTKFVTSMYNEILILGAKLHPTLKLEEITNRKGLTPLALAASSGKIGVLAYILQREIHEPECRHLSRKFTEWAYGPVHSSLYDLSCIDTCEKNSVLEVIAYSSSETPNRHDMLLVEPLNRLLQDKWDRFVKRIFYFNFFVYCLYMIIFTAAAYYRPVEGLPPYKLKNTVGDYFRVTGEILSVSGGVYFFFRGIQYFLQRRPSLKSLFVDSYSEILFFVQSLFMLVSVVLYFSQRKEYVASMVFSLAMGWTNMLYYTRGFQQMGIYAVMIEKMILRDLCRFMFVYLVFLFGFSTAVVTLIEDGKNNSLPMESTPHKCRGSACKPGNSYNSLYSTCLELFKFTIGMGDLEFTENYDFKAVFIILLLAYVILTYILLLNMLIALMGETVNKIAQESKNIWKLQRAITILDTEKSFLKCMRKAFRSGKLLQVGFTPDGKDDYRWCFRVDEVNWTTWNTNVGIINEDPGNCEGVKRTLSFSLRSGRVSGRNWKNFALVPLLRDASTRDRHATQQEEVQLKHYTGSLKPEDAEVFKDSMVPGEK

T1 sequence (O35433 whole entry): as above
rat TRPV1, sequence (O35433 whole entry): as above
rat TRPV1 N628W mutant, sequence (O35433 whole entry N628W): as the sequence (O35433 whole entry) above, with N628W counted along it
wild-type TRPV1, sequence (O35433 whole entry): as the sequence (O35433 whole entry) above
rat TRPV1 D646N mutant, sequence (O35433 whole entry D646N): as the sequence (O35433 whole entry) above, with D646N counted along it
rat TRPV1 Y627W mutant, sequence (O35433 whole entry Y627W): as the sequence (O35433 whole entry) above, with Y627W counted along it
rat TRPV1 E651W mutant, sequence (O35433 whole entry E651W): as the sequence (O35433 whole entry) above, with E651W counted along it

## CN(C)CCC=C1c2ccccc2CCc2ccccc21 [AMI, Amitriptyline, reference compound]
Rat TRPV1
  IC50: 20 µM

## COc1cc(CNC(=O)CCCC/C=C/C(C)C)ccc1O [CAPS, capsaicin, reference compound]
Rat TRPV1; pH 7.5, 45Ca2+ uptake assay
  Concentration causing full activation (EC100) of TRPV1: Approximately 1 μM

## [Ca+2] [Ca^2+]
[1]
  Ionic radius: 100 picometres
[2]
  Stability constant of the complex formed between M2+ and tryptophan: 2.55 ± 0.08

## Oc1cc2c(cc1O)CN(C(=S)NCCc1ccc(Cl)cc1)CCC2 [CapZ, capsazepine, reference compound]
TRPV1 [3]
  Effect on CAPS-induced cellular Co2+ accumulation: inhibited the cellular entry of Co^2+ in a dose-dependent manner
CD1 mice
  Effect on vanilloid-evoked eye wiping movements: Inhibition
TRPV1 [4]; CAPS + Co2+ + CapZ (5 μM CapZ), n = 100
  Mean gray value (intracellular CoS): 76.92 ± 22.21

## [Co+2] [Co^2+]
3T3 cell line
  Co2+ staining in the absence of TRPV1: No substantial staining
Rat TRPV1 N628W mutant
  IC50: 16.4 µM
wild-type TRPV1
  IC50: 18.3 µM
[5]
  CAPS-induced Co2+ accumulation in sensory neurons: enters into the cytosol of specific PNS sensory neurons
Rat TRPV1 Y627W mutant
  IC50: 18.6 µM
CD1 mice
  Effect on vanilloid-evoked eye wiping movements: decreased the frequency of vanilloid-evoked defending movements
[1]
  Ionic radius: 65 picometres
TRPV1 [4]; CAPS + Co2+ (20 μM CAPS + 5 mM Co2+), n = 111
  Mean gray value (intracellular CoS): 124.4 ± 21.51
Rat TRPV1 E651W mutant
  IC50: 15.3 µM
Rat TRPV1; read-out: IC50 of Co2+, in the presence of 0 μM cold Ca2+
  IC50: 7.94 µM
Rat TRPV1; read-out: IC50 of Co2+, in the presence of 0.0625 μM CAPS
  IC50: 94.8 µM
Rat TRPV1; read-out: IC50 of Co2+, in the presence of 0.125 μM CAPS
  IC50: 58 µM
Rat TRPV1; read-out: IC50 of Co2+, in the presence of 0.25 μM CAPS
  IC50: 73.2 µM
Rat TRPV1; read-out: IC50 of Co2+, in the presence of 0.5 μM CAPS
  IC50: 32.6 µM
Rat TRPV1; read-out: IC50 of Co2+, in the presence of 1 μM CAPS
  IC50: 19.2 µM
Rat TRPV1; read-out: IC50 of Co2+, in the presence of 2 μM CAPS
  IC50: 22.6 µM
Rat TRPV1; read-out: IC50 of Co2+, in the presence of 4 μM CAPS
  IC50: 15.6 µM
Rat TRPV1; read-out: IC50 of Co2+, in the presence of 15.625 μM cold Ca2+
  IC50: 51.2 µM
Rat TRPV1; read-out: IC50 of Co2+, in the presence of 31.25 μM cold Ca2+
  IC50: 72.7 µM
Rat TRPV1; read-out: IC50 of Co2+, in the presence of 62.5 μM cold Ca2+
  IC50: 79.1 µM
Rat TRPV1; read-out: IC50 of Co2+, in the presence of 125 μM cold Ca2+
  IC50: 189 µM
Rat TRPV1 D646N mutant
  IC50: 25.7 µM
[2]
  Stability constant of the complex formed between M2+ and tryptophan: 4.34 ± 0.07

## [Cu+2] [Cu^2+]
[1]
  Ionic radius: 73 picometres
[2]
  Stability constant of the complex formed between M2+ and tryptophan: 8.05 ± 0.05

## [La+3] [La^3+]
Rat TRPV1; TRPV1/HaCaT cells
  Effect on CAPS-induced 45Ca2+ uptake (in words): little or no effect

## [Mg+2] [Mg^2+]
[1]
  Ionic radius: 72 picometres
Rat TRPV1; TRPV1/HaCaT cells
  Effect on CAPS-induced 45Ca2+ uptake (in words): little or no effect
[2]
  Stability constant of the complex formed between M2+ and tryptophan: 2.84 ± 0.08

## [Mn+2] [Mn^2+]
[1]
  Ionic radius: 67 picometres
Rat TRPV1; TRPV1/HaCaT cells
  Effect on CAPS-induced 45Ca2+ uptake (in words): little or no effect
[2]
  Stability constant of the complex formed between M2+ and tryptophan: 3.34 ± 0.05

## [Ni+2] [Ni^2+]
[1]
  Ionic radius: 69 picometres
[2]
  Stability constant of the complex formed between M2+ and tryptophan: 5.31 ± 0.06

## N.N.N.N.N.N.N.N.N.N.N.N.N.N.[Cl-].[Cl-].[Cl-].[Cl-].[Cl-].[Cl-].[O-2].[O-2].[Ru+3].[Ru+3].[Ru+4] [RuRed, Ruthenium Red, reference compound]
Rat TRPV1 N628W mutant
  IC50: 1.33 µM
wild-type TRPV1
  IC50: 0.87 µM
TRPV1 [3]
  Effect on CAPS-induced cellular Co2+ accumulation: blocked
Rat TRPV1 Y627W mutant
  IC50: 0.26 µM
Rat TRPV1 E651W mutant
  IC50: 0.94 µM
Rat TRPV1 D646N mutant
  IC50: 12.8 µM

## [Zn+2] [Zn^2+]
[1]
  Ionic radius: 74 picometres
Rat TRPV1; TRPV1/HaCaT cells
  Effect on CAPS-induced 45Ca2+ uptake (in words): only partial inhibitor
Rat TRPV1; TRPV1/HaCaT cells, CAPS-induced 45Ca2+ uptake
  Decrease of the maximal ion influx achieved: 30%
[2]
  Stability constant of the complex formed between M2+ and tryptophan: 5.00 ± 0.08

## COC(=O)C1=C(C)NC(C)=C(C(=O)OCC(C)C)C1c1ccccc1[N+](=O)[O-] (stereo not shown) [nisoldipine]
TRPV1/3T3 cells
  Effect on CAPS-induced TRPV1-mediated 45Ca2+ accumulation: did not decrease
